Measured values pooled from the literature.
Target: Serine/threonine-protein kinase D2 (PRKD2, Homo sapiens, UniProt Q9BZL6)
Residues used in one study (Q9BZL6 1-878): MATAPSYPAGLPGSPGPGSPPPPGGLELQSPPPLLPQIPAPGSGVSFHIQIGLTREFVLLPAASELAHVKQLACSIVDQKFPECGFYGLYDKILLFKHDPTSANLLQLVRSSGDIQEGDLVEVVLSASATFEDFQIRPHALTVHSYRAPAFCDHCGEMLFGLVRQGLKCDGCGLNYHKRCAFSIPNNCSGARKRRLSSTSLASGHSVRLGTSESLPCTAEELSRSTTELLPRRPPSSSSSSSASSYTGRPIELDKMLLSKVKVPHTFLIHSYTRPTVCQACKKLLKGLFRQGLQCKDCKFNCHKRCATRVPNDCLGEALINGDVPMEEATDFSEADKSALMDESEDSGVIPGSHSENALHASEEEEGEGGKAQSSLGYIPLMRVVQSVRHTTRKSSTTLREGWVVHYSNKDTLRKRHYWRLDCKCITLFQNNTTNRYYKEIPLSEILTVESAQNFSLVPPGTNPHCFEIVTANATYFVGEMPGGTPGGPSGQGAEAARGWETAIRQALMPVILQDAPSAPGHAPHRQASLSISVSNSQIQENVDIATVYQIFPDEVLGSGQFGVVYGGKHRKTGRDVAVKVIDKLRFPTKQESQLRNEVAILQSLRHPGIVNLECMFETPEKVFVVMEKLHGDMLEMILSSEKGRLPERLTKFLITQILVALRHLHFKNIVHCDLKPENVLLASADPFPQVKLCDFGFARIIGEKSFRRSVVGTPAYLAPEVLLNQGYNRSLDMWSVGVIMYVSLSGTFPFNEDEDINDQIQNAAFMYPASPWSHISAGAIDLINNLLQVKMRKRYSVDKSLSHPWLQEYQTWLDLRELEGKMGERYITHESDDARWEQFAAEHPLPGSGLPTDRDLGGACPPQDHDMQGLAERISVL

CC1=C(C#N)[C@@H](c2ccc3[nH]nc(C)c3c2)C(C#N)=C(c2ccc(Cl)cc2)N1 — remaining binding (cell-free assay; competition with immobilised ligand; 1 µM): 100%
C=CC(=O)N1CCC(C(=O)NCC(=O)N2CCN(c3nc(-c4cnc(N)nc4C(F)F)nc(N4CCOCC4)n3)CC2)CC1 — remaining binding (binding; competition with immobilised ligand; 1 µM): 100%
O=C(NCCCC1CCCCC1)c1ccc(CNC(=O)c2cnn(-c3ccccc3)c2C(F)(F)F)cc1 — remaining binding (cell-free assay; competition with immobilised ligand; 0.1 µM): 100%
Cc1cnn2ncc(-c3ccnc(N(C)C)n3)c2c1 — remaining binding (binding; 1 µM): 100%
FC(F)(F)Oc1cccc(-c2cnc3ccc(-c4ccncc4)nn23)c1 — remaining binding (cell-free assay; competition with immobilised ligand; 5 µM): 99%
C[C@H]1CCN(c2nccc(-c3cnn4ncccc34)n2)C1 — remaining binding (binding; 1 µM): 82%
O=C(NCC1CCOCC1)c1n[nH]cc1NC(=O)c1c(F)cccc1F — remaining binding (binding; competition with immobilised ligand; 1 µM): 100%
O=C(Nc1cccnn1)N1CCC(=Cc2cccc(Oc3ccc(C(F)(F)F)cn3)c2)CC1 — remaining binding (cell-free assay; competition with immobilised ligand; 1 µM): 94%
O=C(c1ccc(Nc2ncc(Cl)c(-c3ccc(Cl)s3)n2)cc1)N1CCC(N2CCCC2)CC1 — remaining binding (binding; competition with immobilised ligand; 1 µM): 8.7%
CN(CCCC(F)(F)F)c1nccc(-c2cnn3ncccc23)n1 — remaining binding (binding; 1 µM): 99%
Cc1cnc(Nc2ccc(C(=O)N3CCC(N4CCCC4)CC3)cc2)nc1-c1cc2ccccc2s1 — remaining binding (binding; competition with immobilised ligand; 1 µM): 47%
Nc1ncc2c(n1)-c1c([nH]c3ccc(C#CC4CC4)cc13)CCCC2 — remaining binding (binding; competition with immobilised ligand; 1 µM): 87%
COc1cnc(Nc2cccc(S(N)(=O)=O)c2)nc1N1CCN(c2ccccc2)C(=O)C1 — remaining binding (binding; competition with immobilised ligand; 1 µM): 100%
CNCc1ccccc1-c1csc([C@@H](C)Nc2nc(C)nc3cc(OC)c(OC)cc23)c1 — remaining binding (cell-free assay; competition with immobilised ligand; 1 µM): 100%
C[C@@H](c1ccc(-n2cnc3c(N)ncnc32)cc1)N1CCc2nn(C)c(Cc3ccccc3)c2C1=O — remaining binding (binding; competition with immobilised ligand; 0.1 µM): 99%
O=C(NCCCN1CCOCC1)c1ccc(Nc2ncc(Cl)c(-c3ccc(Cl)s3)n2)cc1 — remaining binding (binding; competition with immobilised ligand; 1 µM): 3.9%
c1cnn2ncc(-c3ccnc(N4CCC45COC5)n3)c2c1 — remaining binding (binding; 1 µM): 89%
CNC(=O)[C@@H]1CC[C@@H](n2c(-c3ccc4cnccc4c3)nc3ccc(C(=O)NCc4cccc(C(N)=O)c4)cc32)C1 — remaining binding (binding; competition with immobilised ligand; 1 µM): 90%
N[C@H]1CCN(c2nccc(-c3cnn4ncccc34)n2)C1 — remaining binding (binding; 1 µM): 74%
CS(=O)(=O)N1CCCC(NC(=O)[C@H](CCC2CCCCC2)NC(=O)c2ccc(CNC(=O)c3cnc4ccccn34)cc2)C1 (stereo partly shown) — remaining binding (cell-free assay; competition with immobilised ligand; 0.1 µM): 100%
CC1CCCN1c1nccc(-c2cnn3ncccc23)n1 (stereo not shown) — remaining binding (binding; 1 µM): 85%
O=C(NC[C@@H]1[C@H]2CN(C(=O)OCc3cc(C(F)(F)F)cc(C(F)(F)F)c3)C[C@@H]12)c1ccc2[nH]nnc2c1 — remaining binding (cell-free assay; competition with immobilised ligand; 1 µM): 85%
